Laboratory results taken from ChEMBL document CHEMBL4513216, “Probing the Open Global Health Chemical Diversity Library for Multistage-Active Starting Points for Next-Generation Antimalarials” (ACS Infect Dis, 2020).

Assay: Toxicity liver stage against HepG2, at 10uM
Format: cell-based
Set-up: test concentration 10 uM, cell line HepG2-A16-CD81EGFP
Conditions: human, HepG2-A16-CD81EGFP cells; read-out: INHIBITION
How it was run: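 Uninfected HepG2-A16-CD81EGFP cells, 3 × 10^3 per well, 1536-well, plated on prespotted compound at 10 μM final, parasite-free screening media added to match infected plates; puromycin 10 μM positive, DMSO 0.5% negative; run in parallel with 48 h PbLuc assay at 37 °C, 5% CO2; viability by CellTiter-Glo luminescence, normalized to controls.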

SMILES | cytotoxicity at 10 µM [%]
COCC(=O)NC[C@H]1OC[C@@H](NC2CCC(F)(F)CC2)[C@@H]1O | -3.32
Cn1cc(CNC[C@H]2Cn3ccnc3CO2)c2ccccc21 | -1.91
Cc1nc(N2CCCC2)nc(C)c1NS(C)(=O)=O | 1.61
O=C(Cn1nc(Br)nc1Br)N1CCCCC1 | -4.38
CN(C)C(CNS(=O)(=O)c1ccc(F)cc1F)c1cccn1C (stereo not given) | -13.9
COCC1c2c(cnn2C)CCN1Cc1ccoc1 (stereo not given) | -10.8
O=C(Cn1nc(C(F)(F)F)c(Br)c1C1CC1)N1CCOCC1 | -0.614
O=C(O)CCC(=O)Nc1nn(Cc2ccccc2Cl)cc1Cl | 7
Cc1nn(C)c2cn(C(C)C(=O)NCc3ccc(F)cc3)nc12 (stereo not given) | 9.46
O=C(Cn1ccc(C(=O)O)n1)Nc1c(Cl)cccc1Cl | 7.07
COc1ccc(-c2cc(C3(O)CCN(C)CC3)on2)cc1 | 3.89
COCCNC(=O)c1nnn(Cc2ccccc2)c1OC | 11.6
Cc1nn(C)cc1NC(=O)CN1CCN(C2CCCC2)C(=O)C1 | 6.89
CN1CCOC(C)(C(=O)Nc2nccs2)C1 (stereo not given) | 4.92
Cc1ccc(-c2nnc(C3CCCN3S(=O)(=O)c3cnn(C)c3C)o2)s1 (stereo not given) | 5.35
CCCn1nccc1-c1cnc(CC2CCN(C(C)=O)C2)cn1 (stereo not given) | -6.88
COc1ccc2c(c1)NC(C1CCNCC1)NS2(=O)=O (stereo not given) | -2.86
Cc1nnsc1C(=O)N1CCCCC1c1cc2nc(C)c(C)c(O)n2n1 (stereo not given) | -5.93
NC(=O)C1(c2cnccn2)CCCN1Cc1ccccn1 (stereo not given) | -6.36
COc1ccc(C)cc1CC(=O)N1CC[C@@]2(CCCO2)[C@@H](O)C1 | -1.47
Cc1cccc(Nc2cc(C)nc(C3CCCCN3CC(N)=O)n2)n1 (stereo not given) | -4.03
CN(C)C(=O)CN1CCCCC1c1nc(N)ncc1-c1ccccc1 (stereo not given) | 4.19

SMILES | cytotoxicity at 10 µM [%]
CCn1cc(CN2CC3CCCN3C[C@H]2C)c(C)n1 (stereo not given in full) | 0.951
O=C(CC(SC1CCCCC1)C(=O)O)c1ccc(Br)cc1 (stereo not given) | 3.43
O=S(=O)(c1cc(F)ccc1F)N1CCCC1c1ccncc1 (stereo not given) | 14.3
Cc1cc(C(=O)N(C)C2CCS(=O)(=O)C2)c2ccc(F)cc2n1 (stereo not given) | -9.59
COc1ccc(CN(C)Cn2cc(C)n(-c3cc(C)on3)c2=O)cc1 | 3.36
O=S(=O)(c1cncc(F)c1)N1CCC2(CCCCC2)C1 | -4.61
CN(Cc1nnc2ccccn12)C(=O)NC1CCCCC1 | -5.97
CC(C)(C)c1n[nH]c(C2CN(CC3CCC3)CCO2)n1 (stereo not given) | 9.15
COc1ccccc1CC1CCCN(C(=O)c2n[nH]c3c2CCC3)C1 (stereo not given) | 13.3
Cc1ccc(C)c(Oc2ccc(CNC(=O)C3CCC(=O)N3)cn2)c1 (stereo not given) | 5.98
O=C(NCC1CCCN1CCc1ccccc1)NCC1(O)CCC1 (stereo not given) | -3.06
CNC(=O)c1c(C)cccc1NCC(=O)Nc1cc(C)nn1C | -0.503
O=C(Cc1ccc(F)cc1)NCCNS(=O)(=O)c1ccc(F)c(F)c1 | -6.7
Cc1nc(-c2cnn(C)c2)sc1C(=O)NCc1ccc(C)n1C | 9.25
CC1CN(C(=O)NCc2cccc(C#N)c2)CCN1CC(F)(F)F (stereo not given) | -6.68
CC(C)CCC(=O)NCC(=O)N1CCCCCC1c1ccco1 (stereo not given) | 7.47
CNC(=O)CN1CCOC(c2ccccc2C(F)(F)F)C1 (stereo not given) | 0.71
CS(=O)(=O)N1CCc2c(cccc2NC(=O)Nc2ccccn2)C1 | -6
CCc1nccn1C1CCCN(C(=O)c2cc[nH]n2)C1 (stereo not given) | 4.54
CC(C)CC(CCO)CNC(=O)N1CCCC1(C)C (stereo not given) | -12.7
CCN(Cc1ccoc1)C(=O)NC1CCN(CC2CC2)C1 (stereo not given) | -0.525
COCCNC(=O)C(C)S(=O)(=O)c1ccc(OC)cc1 (stereo not given) | 4.4

SMILES | cytotoxicity at 10 µM [%]
CCN(Cc1ccc(Cl)c(Cl)c1)C(=O)CCn1cncn1 | 9.87
CC(=O)N1CCN(CC=C(C)C)CC1 | 3.95
CN(CCc1ccc2c(c1)CCO2)C1CCS(=O)(=O)CC1 | -7.94
CC(NCCCC#N)c1ccc(S(C)(=O)=O)c(F)c1 (stereo not given) | 6.96
O=C(c1cccnc1-n1cccn1)N1CCN(CC2CC2)CC1 | -4.71
CC(C)NC(=O)NCCCc1cc(N)n(-c2ccccc2)n1 | -6.78
COc1ccc(CS(=O)(=O)CC(=O)NCC2CC2)cc1F | -0.265
Cc1cc(C)n(CCCC(=O)N2CC[C@H]3NCCC[C@]3(CO)C2)n1 | -0.862
COc1ccccc1OC1CCN(C(=O)c2cccc(O)c2C)CC1 | 12.5
CCS(=O)(=O)N1CCC(c2nccn2Cc2ccccn2)CC1 | 6.27
CCc1c(C)sc2ncnc(N3CC[C@@H](N4CCOCC4)[C@H](O)C3)c12 | -4.24
Cc1noc(C)c1CN1CCn2nc(CCC(=O)N3CCCC3)cc2C1 | -4.52
Cc1nc(C)n(CCCNc2ncnc3onc(C)c23)n1 | -7.12
CCOCc1nc2c(c(N3CCN4CCCC4C3)n1)CCNCC2 (stereo not given) | 0.394
CCc1ccc(CN2CCN(c3ccc(C(N)=O)cn3)CC2)nc1 | 4.95
Cc1nc(N)nc(C)c1CC(=O)N1CCCCC1c1cccc(F)c1 (stereo not given) | -2.06
OC1(CN2CCCC2)COCCN(c2ncnc3[nH]ccc23)C1 (stereo not given) | 10.7
O=C(COc1cccnc1)N1CCOC(C(F)(F)F)C1 (stereo not given) | -11.5
O=C(NCCNc1cc(N2CCCC2)ncn1)c1cnccn1 | -46.3
CC(C)(C)CC(=O)NS(=O)(=O)c1ccc(C#N)cc1C(F)(F)F | -12.3
Cc1nnc(C(C)N2CCCN(Cc3ccc(F)cc3)CC2)o1 (stereo not given) | -4.92
Cc1cnn(C2CCCN(C(=O)CCNS(C)(=O)=O)C2)c1 (stereo not given) | -28.6

SMILES | cytotoxicity at 10 µM [%]
Cc1nn(CCO)c(C)c1CNCc1cccnc1N(C)C | -9.89
COc1ccc(CNCc2c(C(C)C)nn(C)c2N(C)C)cn1 | -3.92
CCN1CCN(C(=O)c2cnc3c(cnn3C3CCCC3)c2)CC1 | -14.1
Cn1ccc2c(C(=O)N3CCCC3c3noc(C4CC4)n3)cccc21 (stereo not given) | -7.82
N#Cc1ccccc1N1CCCN(C(=O)CCc2ccsc2)CC1 | -8.25
Cc1ncc2c(n1)CN(CCCOc1ccc(C#N)cc1)CC2 | -3.9
CCc1nc(CN2CCCN(C(=O)CCCOC)CC2)cs1 | -14.4
O=C(CN1CCCC(Cn2cncn2)C1)NCc1ccccc1F (stereo not given) | -4.65
Cc1cccc(-c2noc(CN3CCCC3Cn3cncn3)n2)c1 (stereo not given) | 0.983
Cc1cnn(CC2CN(CC(=O)NCc3ccc(C)s3)CCO2)c1 (stereo not given) | 0.742
CN(Cc1nnc2n1CCC2)C(=O)Cc1ccc2c(c1)CCC2 | -15.5
O=C(NCC1CCOC1)c1csc(-c2cccc(Cl)c2)n1 (stereo not given) | -7.41
Cc1cc(CNc2cc(Cl)ccc2Cl)no1 | 18.9
O=C(c1ccc(NC2CC2)nc1)N1CCCC(n2cccn2)C1 (stereo not given) | -12.2
CN(C)C(=O)N1CCN(Cc2noc(Cc3ccccc3)n2)CC1 | -8.8
CCn1cc(NC(=O)C2CCN(Cc3ccccc3C#N)CC2)cn1 | 1.13
O=C(NCCNc1cnccn1)N1CCCC1 | 3.92
c1ccc(CN2CCN(Cc3cscn3)CC2)cc1 | -2.69
C=c1ncsc1=C1NN=C(C2CCCN2C(=O)Cn2cccn2)O1 (stereo not given) | 4
